{"data": "Results collected from several papers", "target": "Protein kinase C eta type (PRKCH, Homo sapiens, UniProt P24723)", "note": "Protocols differ between the studies behind these lines."}
{"Compound": "Cn1cc(-c2cccc(N3CCc4c(sc5c4CC(C)(C)C5)C3=O)c2CO)cc(Nc2ccncn2)c1=O", "effect on": "enzyme activity", "mode": "inhibitor", "concentration": "1 µM", "quantity": "inhibition", "value": "20%"}
{"Compound": "Cc1nn(C)cc1-c1nc2c(N3CCN(Cc4ccc(Cl)cc4)CC3)c(Cl)cnc2[nH]1", "effect on": "binding", "method": "competition with immobilised ligand", "concentration": "1 µM", "quantity": "remaining binding", "value": "100%"}
{"Compound": "Cn1cc(-c2cc(F)cc(N3CCn4c(cc5c4CCCC5)C3=O)c2CO)cc(Nc2ccc(N3CCN(C4COC4)CC3)cn2)c1=O", "effect on": "enzyme activity", "mode": "inhibitor", "concentration": "0.1 µM", "quantity": "inhibition", "value": "4%"}
{"Compound": "N#CC1(c2ccccn2)CCN(Cc2cc(C(=O)O)c(=O)n3ccccc23)CC1", "effect on": "cell-free assay", "method": "competition with immobilised ligand", "concentration": "1 µM", "quantity": "remaining binding", "value": "100%"}
{"Compound": "Nc1ncc(-c2nc(N3CCOCC3)nc(N3CCOCC3)n2)c(C(F)F)n1", "effect on": "cell-free assay", "method": "competition with immobilised ligand", "concentration": "10 µM", "quantity": "remaining binding", "value": "91%"}
{"Compound": "Cn1cncc1[C@](O)(COc1ccc(C#N)cc1-c1ccc(OC(F)(F)F)cc1)c1ccc(C#N)cc1", "effect on": "cell-free assay", "method": "competition with immobilised ligand", "concentration": "1 µM", "quantity": "remaining binding", "value": "94%"}
{"Compound": "COc1ncccc1-c1cnn2ccc(N3CCN(C(=O)OC(C)C)CC3)nc12", "effect on": "binding", "method": "competition with immobilised ligand", "concentration": "1 µM", "quantity": "remaining binding", "value": "49%"}
{"Compound": "COc1cc(Nc2ncc(F)c(Nc3ccc4c(n3)NC(=O)C(C)(C)O4)n2)cc(OC)c1OC", "effect on": "binding", "concentration": "10 µM", "quantity": "inhibition", "value": "0%"}
